Reference: ChEMBL document CHEMBL4665743, “Labdane-Type Diterpenes from the Aerial Parts of Rydingia persica: Their Absolute Configurations and Protective Effects on LPS-Induced Inflammation in Keratinocytes” (2020)

Key:
Format in all cases: functional
[1] = tested on: HaCaT; test: Anti-inflammatory activity in human HaCaT cells assessed as inhibition of LPS-induced occluding expression at 12.5 uM after 24 hrs by FACS analysis (rvb = 30.17 +/- 5.98)
[2] = tested on: HaCaT; test: Anti-inflammatory activity in human HaCaT cells assessed as inhibition of LPS-induced claudin-1 expression at 50 uM after 24 hrs by FACS analysis (rvb = 31.19 +/- 0.77)
[3] = tested on: HaCaT; test: Anti-inflammatory activity in human HaCaT cells assessed as inhibition of LPS-induced TNF-alpha production at 50 uM after 24 hrs by ELISA relative to LPS alone
Outline: (§1)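 HaCaT keratinocytes (DMEM, 4 g/L glucose, 10% FBS, 1% pen-strep) seeded 5 × 10^3 cells/well and allowed to adhere 24 h. Compounds added for 1 h alone, then with E. coli LPS (5 μg/mL) for 24 h. IL-6 or TNF-α measured in supernatants by ELISA (pg/mL) and expressed as % inhibition vs LPS alone. Indomethacin 10 μM served as reference. Mean ± SEM, n = 3.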

[4] = tested on: HaCaT; test: Anti-inflammatory activity in human HaCaT cells assessed as inhibition of LPS-induced claudin-1 expression at 12.5 uM after 24 hrs by FACS analysis (rvb = 31.19 +/- 0.77)
[5] = tested on: HaCaT; test: Anti-inflammatory activity in human HaCaT cells assessed as inhibition of LPS-induced occluding expression at 25 uM after 24 hrs by FACS analysis (rvb = 30.17 +/- 5.98)
[6] = tested on: HaCaT; test: Anti-inflammatory activity in human HaCaT cells assessed as inhibition of LPS-induced nitrotyrosine production at 12.5 uM after 24 hrs by FACS analysis relative to LPS alone
Outline: (§2)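 Cells were HaCaT seeded at 5 × 10^3 cells/well and pretreated with compound 1 h, then exposed to LPS (5 μg/mL) for 24 h. They were collected, PBS-washed, fixed 20 min and permeabilized 30 min, then stained 1 h with anti-nitrotyrosine antibody plus fluorescent secondary. Fluorescence was read by flow cytometry and expressed as % inhibition vs LPS alone. Mean ± SEM, n = 3.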

[7] = tested on: HaCaT; test: Anti-inflammatory activity in human HaCaT cells assessed as inhibition of LPS-induced nitrotyrosine production at 50 uM after 24 hrs by FACS analysis relative to LPS alone; outline: as §2
[8] = tested on: HaCaT; test: Anti-inflammatory activity in human HaCaT cells assessed as inhibition of LPS-induced IL-6 production at 25 uM after 24 hrs by ELISA relative to LPS alone; outline: as §1
[9] = tested on: HaCaT; test: Anti-inflammatory activity in human HaCaT cells assessed as inhibition of LPS-induced TNF-alpha production at 12.5 uM after 24 hrs by ELISA relative to LPS alone; outline: as §1
[10] = tested on: HaCaT; test: Anti-inflammatory activity in human HaCaT cells assessed as inhibition of LPS-induced TNF-alpha production at 25 uM after 24 hrs by ELISA relative to LPS alone; outline: as §1
[11] = tested on: HaCaT; test: Anti-inflammatory activity in human HaCaT cells assessed as inhibition of LPS-induced occluding expression at 50 uM after 24 hrs by FACS analysis (rvb = 30.17 +/- 5.98)
[12] = tested on: HaCaT; test: Anti-inflammatory activity in human HaCaT cells assessed as inhibition of LPS-induced nitrotyrosine production at 25 uM after 24 hrs by FACS analysis relative to LPS alone; outline: as §2
[13] = tested on: HaCaT; test: Anti-inflammatory activity in human HaCaT cells assessed as inhibition of LPS-induced IL-6 production at 12.5 uM after 24 hrs by ELISA relative to LPS alone; outline: as §1
[14] = tested on: HaCaT; test: Anti-inflammatory activity in human HaCaT cells assessed as inhibition of LPS-induced IL-6 production at 50 uM after 24 hrs by ELISA relative to LPS alone; outline: as §1
[15] = tested on: HaCaT; test: Anti-inflammatory activity in human HaCaT cells assessed as inhibition of LPS-induced claudin-1 expression at 25 uM after 24 hrs by FACS analysis (rvb = 31.19 +/- 0.77)
[16] = tested on: HaCaT; test: Anti-inflammatory activity in human HaCaT cells assessed as inhibition of LPS-induced IL-6 production at 10 uM after 24 hrs by ELISA relative to LPS alone; outline: as §1
[17] = tested on: HaCaT; test: Anti-inflammatory activity in human HaCaT cells assessed as inhibition of LPS-induced TNF-alpha production at 10 uM after 24 hrs by ELISA relative to LPS alone; outline: as §1

Compound | Flu intensity [1] | Flu intensity [2] | inhibition at 50 µM [3] [%] | Flu intensity [4] | Flu intensity [5] | inhibition at 12.5 µM [6] [%] | inhibition at 50 µM [7] [%] | inhibition at 25 µM [8] [%] | inhibition at 12.5 µM [9] [%] | inhibition at 25 µM [10] [%] | Flu intensity [11] | inhibition at 25 µM [12] [%] | inhibition at 12.5 µM [13] [%] | inhibition at 50 µM [14] [%] | Flu intensity [15] | inhibition at 10 µM [16] [%] | inhibition at 10 µM [17] [%]
CC1=C(CCC2=CC(O)OC2=O)[C@@]2(C)CC[C@@H](O)C(C)(C)[C@@H]2CC1=O (some centres not stated) | 10.27 | 22.83 | 73.5 | 5.01 | 13.83 | 30 | 58.7 | 70.5 | 68 | 70.5 | 25.71 | 37 | 56 | 76 | 13.14 |  | 
CC1=C(CCc2ccoc2)[C@@]2(C)CC[C@@H](O)C(C)(C)[C@@H]2[C@H](O)C1=O | 18.52 | 34.97 | 68 | 12.24 | 21.1 | 5 | 56 | 69 | 39.5 | 68 | 31.92 | 40 | 65.5 | 81 | 23.72 |  | 
CC(=O)O[C@@H]1CC[C@@]2(C)[C@@H](C(=O)[C@H](O)[C@@H](C)[C@]2(O)CCc2ccoc2)C1(C)C | 10.89 | 26.08 | 68 | 14.96 | 16.06 | 9 | 56.3 | 77 | 15.6 | 62 | 22.88 | 42.7 | 73.5 | 80.5 | 16.35 |  | 
C[C@@H]1C(=O)C[C@H]2C(C)(C)[C@H](O)CC[C@]2(C)[C@@]1(O)CCc1ccoc1 | 17.8 | 36.5 | 65 | 19.29 | 24.34 | 6.33 | 46.3 | 64.5 | 37 | 62.5 | 32.27 | 30.5 | 48 | 69.5 | 30.04 |  | 
CO[C@@H]1C[C@@]2(CC[C@@]3(O2)[C@H](C)C(=O)C[C@H]2C(C)(C)[C@H](O)CC[C@@]23C)C(=O)O1 | 9.09 | 32.36 | 56.5 | 8.09 | 18.73 | 14.3 | 57.5 | 75.5 | 41.5 | 50.5 | 25.11 | 40 | 75 | 76.5 | 24.86 |  | 
CO[C@@H]1C[C@]2(CC[C@@]3(O2)[C@H](C)C(=O)C[C@H]2C(C)(C)[C@H](O)CC[C@@]23C)CO1 | 8.82 | 33.58 | 68 | 13.55 | 18.59 | 0 | 39.3 | 71.5 | 44 | 62.5 | 24.77 | 21 | 63 | 76.5 | 22.52 |  | 
CC(=O)OC[C@@]1(C)[C@H](O)CC[C@]2(C)C(CCC3=CC(O)OC3=O)=C(C)C(=O)C[C@@H]12 (some centres not stated) | 12.54 | 34.13 | 56.5 | 14.41 | 21.77 | 3.67 | 61.7 | 49.5 | 35 | 47.5 | 32.25 | 43 | 44.5 | 73.5 | 20.73 |  | 
CO[C@H]1C[C@]2(CC[C@@]3(O2)[C@H](C)C(=O)[C@@H](O)[C@H]2C(C)(C)[C@H](O)CC[C@@]23C)CO1 | 18.89 | 31.45 | 65 | 14.39 | 23.48 | 0 | 38 | 68.5 | 44 | 55 | 35.8 | 15 | 38.5 | 78 | 22.27 |  | 
COC1C=C(CCC2=C(C)C(=O)C[C@H]3C(C)(C)[C@H](O)CC[C@]23C)C(=O)O1 (some centres not stated) | 18.46 | 27.21 | 72 | 16.74 | 22.64 | 0.5 | 59.3 | 74 | 52 | 68 | 34.73 | 29.5 | 65.5 | 74.5 | 20.46 |  | 
CC(=O)OC[C@@]1(C)[C@H](O)CC[C@]2(C)C(CCc3ccoc3)=C(C)C(=O)C[C@@H]12 | 13.27 | 17.12 | 44 | 6.86 | 19.18 | 0 | 58.3 | 67 | 0 | 25 | 31.34 | 44 | 66.5 | 73.5 | 14.18 |  | 
COc1ccc2c(c1)c(CC(=O)O)c(C)n2C(=O)c1ccc(Cl)cc1 [INDOMETHACIN] |  |  |  |  |  |  |  |  |  |  |  |  |  |  |  | 88.5 | 77
